Assay results reported in ChEMBL document CHEMBL3627670, “Structure-activity relationship studies of QS11, a small molecule Wnt synergistic agonist” (Bioorg Med Chem Lett, 2015).

Assays:
[1] = Synergistic agonist activity at Wnt/beta-catenin (unknown origin) expressed in Wnt-3A conditioned media stimulated with HEK293 cells incubated for 24 hrs by firefly luciferase based TOPflash reporter assay; assay type: cell-based; settings: Homo sapiens, HEK293, 24 h
Method in brief: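 HEK293 cells stably transfected with TOPFlash reporter, stimulated with Wnt3A conditioned media plus compound for 24 h. Luciferase activity then read by Bright-Glo luminescence. EC50 (µM) derived, given as mean ± standard deviation.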

[2] = molecular target: ADP-ribosylation factor GTPase-activating protein 1 (Rattus norvegicus) (UniProt Q62848); test: (§1) Inhibition of poly-histidine tagged full-length rat ARFGAP1 expressed in Sf9 cells assessed as remaining enzyme activity at 20 uM using purified WT ARF1 pre-loaded with [gamm-32P]-labeled GTP incubated for 5 mins before ARF1-GTP addition followed by 25 mins incubation by scintillation counting method
[3] = molecular target: ADP-ribosylation factor GTPase-activating protein 1 (Rattus norvegicus) (UniProt Q62848); test: as §1, with “10” for “20”
HEK293 = test: Potency index, ratio of EC50 for QS11 to EC50 for test compound for synergistic agonist activity at Wnt/beta-catenin (unknown origin) expressed in Wnt-3A conditioned media stimulated with HEK293 cells incubated for 24 hrs by firefly luciferase based TOPflash reporter assay; assay type: cell-based; settings: Homo sapiens

Chain of ADP-ribosylation factor GTPase-activating protein 1 (Rattus norvegicus) (Q62848 whole entry): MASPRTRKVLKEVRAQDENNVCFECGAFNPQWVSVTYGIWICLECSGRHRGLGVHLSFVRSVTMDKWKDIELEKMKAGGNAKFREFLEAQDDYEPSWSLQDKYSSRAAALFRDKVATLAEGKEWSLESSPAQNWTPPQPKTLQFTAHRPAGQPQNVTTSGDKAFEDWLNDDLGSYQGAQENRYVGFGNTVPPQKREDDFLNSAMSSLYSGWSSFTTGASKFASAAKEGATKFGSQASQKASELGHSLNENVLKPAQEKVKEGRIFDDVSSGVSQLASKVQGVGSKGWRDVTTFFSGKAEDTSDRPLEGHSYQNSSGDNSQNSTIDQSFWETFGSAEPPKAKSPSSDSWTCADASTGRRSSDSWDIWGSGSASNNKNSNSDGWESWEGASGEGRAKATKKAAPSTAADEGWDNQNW

| SMILES | EC50 [1] [µM] | Activity [2] [%] | Activity [3] [%] | Ratio EC50 (HEK293) |
| --- | --- | --- | --- | --- |
| CC(c1ccc(-c2ccccc2)cc1)n1cnc2c(N[C@H](CO)Cc3ccccc3)nc(Oc3ccc4c(c3)CCC4)nc21 (some centres not stated) | 2.6 | 36 | 50 |  |
| OC[C@H](Cc1ccccc1)Nc1nc(Oc2ccc3c(c2)CCC3)nc2c1ncn2Cc1ccc(Oc2ccccc2)cc1 | > 100 | 40 | 42 |  |
| CC[C@@H](CO)Nc1nc(Oc2ccc3ccccc3c2)nc2c1ncn2Cc1ccc(-c2ccccc2)cc1 | 4 | 24 | 41 |  |
| COc1ccc(Cn2cc(Cn3cnc4c(N[C@H](CO)Cc5ccccc5)nc(Oc5ccc6c(c5)CCC6)nc43)nn2)cc1 | > 100 | 75 | 98 |  |
| c1ccc(-c2ccc(Cn3cnc4c(NCc5cccc6ccccc56)nc(Oc5ccc6ccccc6c5)nc43)cc2)cc1 | > 100 | 31 | 53 |  |
| COc1cccc(Oc2nc(NCc3cccc4ccccc34)c3ncn(Cc4ccc(-c5ccccc5)cc4)c3n2)c1 | > 100 | 29 | 37 |  |
| OC[C@H](Cc1ccccc1)Nc1nc(N2CCOCC2)nc2c1ncn2Cc1ccc(-c2ccccc2)cc1 | 1.5 | 71 | 98 |  |
| FC(F)(F)c1cccc(Oc2nc(NCc3cccc4ccccc34)c3ncn(Cc4ccc(-c5ccccc5)cc4)c3n2)c1 | 18 | 12 | 16 |  |
| OC[C@H](Cc1ccccc1)Nc1nc(Oc2ccc3c(c2)CCC3)nc2c1ncn2Cc1ccc(-c2ccccc2)cc1 | 1.5 | 10 | 33 |  |
| CC[C@@H](CO)Nc1nc(Oc2ccc3c(c2)OCO3)nc2c1ncn2Cc1ccc(-c2ccccc2)cc1 | > 100 | 32 | 70 |  |
| CC[C@@H](CO)Nc1nc(Oc2cccc3ccccc23)nc2c1ncn2Cc1ccc(-c2ccccc2)cc1 | 1.3 | 15 | 22 |  |
| OC[C@H](Cc1ccccc1)Nc1nc(Oc2ccc3c(c2)CCC3)nc2c1ncn2-c1ccc(-c2ccccc2)cc1 | > 100 | 32 | 50 |  |
| COC(=O)[C@H](Cc1ccccc1)Nc1nc(Oc2ccc3c(c2)OCO3)nc2c1ncn2Cc1ccc(-c2ccccc2)cc1 | 1.1 | 18 | 31 |  |
| COC(=O)[C@H](Cc1ccccc1)Nc1nc(Oc2ccc3ccccc3c2)nc2c1ncn2Cc1ccc(-c2ccccc2)cc1 | 0.65 | 17 | 25 | 2 |
| Cc1ccccc1Cn1cc(Cn2cnc3c(N[C@H](CO)Cc4ccccc4)nc(Oc4ccc5c(c4)CCC5)nc32)nn1 | > 100 | 27 | 50 |  |
| OC[C@H](Cc1ccccc1)Nc1nc(Oc2ccc3c(c2)OCO3)nc2c1ncn2Cc1ccc(-c2ccccc2)cc1 | 8.5 | 39 | 49 |  |
| OC[C@H](Cc1ccccc1)Nc1nc(Oc2ccc3c(c2)CCC3)nc2c1ncn2CCOCc1ccccc1 | > 100 | 109 | 106 |  |
| OC[C@H](Cc1ccccc1)Nc1nc(Oc2ccc3c(c2)CCC3)nc2c1ncn2Cc1cn(Cc2ccccc2)nn1 | > 100 | 62 | 93 |  |
| c1ccc(CCNc2nc(Oc3ccc4ccccc4c3)nc3c2ncn3Cc2ccc(-c3ccccc3)cc2)cc1 | > 100 | 86 | 90 |  |
| COc1cccc(Oc2nc(NCCc3ccccc3)c3ncn(Cc4ccc(-c5ccccc5)cc4)c3n2)c1 | > 100 | 40 | 46 |  |
| OC[C@H](Cc1ccccc1)Nc1nc(Oc2ccc3c(c2)CCC3)nc2c1ncn2Cc1ccc(-c2ccccc2F)cc1 | > 100 | 47 | 81 |  |
| c1ccc(CCNc2nc(Oc3cccc4ccccc34)nc3c2ncn3Cc2ccc(-c3ccccc3)cc2)cc1 | > 100 | 20 | 32 |  |
| COc1nc(N[C@H](CO)Cc2ccccc2)c2ncn(Cc3ccc(-c4ccccc4)cc3)c2n1 | 2.6 | 39 | 70 |  |
| c1ccc(-c2ccc(Cn3cnc4c(NCc5cccc6ccccc56)nc(Oc5ccc6c(c5)OCO6)nc43)cc2)cc1 | > 100 | 34 | 35 |  |
| COc1ccc(Oc2nc(N[C@H](CO)Cc3ccccc3)c3ncn(Cc4ccc(-c5ccccc5)cc4)c3n2)cc1OC | 3.6 | 22 | 55 |  |
| CC[C@@H](CO)Nc1nc(Oc2ccc3c(c2)CCC3)nc2c1ncn2Cc1ccc(-c2ccccc2)cc1 | 4.5 | 57 | 90 |  |
| COc1cccc(Oc2nc(N[C@H](CO)Cc3ccccc3)c3ncn(Cc4ccc(-c5ccccc5)cc4)c3n2)c1 | 3.3 | 29 | 54 |  |

The next lines start with results.

| EC50 [1] [µM] | Activity [2] [%] | Activity [3] [%] | SMILES | Ratio EC50 (HEK293) |
| --- | --- | --- | --- | --- |
| 2.9 | 78 | 81 | OC[C@H](Cc1ccccc1)Nc1nc(Oc2cccc(C(F)(F)F)c2)nc2c1ncn2Cc1ccc(-c2ccccc2)cc1 |  |
| 3.4 | 12 | 21 | COC(=O)[C@H](Cc1ccccc1)Nc1nc(Oc2cccc3ccccc23)nc2c1ncn2Cc1ccc(-c2ccccc2)cc1 |  |
| > 100 | 57 | 105 | OC[C@H](Cc1ccccc1)Nc1nc(Oc2ccc3c(c2)CCC3)nc2c1ncn2Cc1cn(-c2ccccc2)nn1 |  |
| > 100 | 20 | 20 | c1ccc(-c2ccc(Cn3cnc4c(NCc5cccc6ccccc56)nc(Oc5cccc6ccccc56)nc43)cc2)cc1 |  |
| > 100 | 45 | 58 | O=[N+]([O-])c1ccc(Cn2cc(Cn3cnc4c(N[C@H](CO)Cc5ccccc5)nc(Oc5ccc6c(c5)CCC6)nc43)nn2)cc1 |  |
| > 100 | 27 | 31 | c1ccc(CCNc2nc(Oc3ccc4c(c3)OCO4)nc3c2ncn3Cc2ccc(-c3ccccc3)cc2)cc1 |  |
| 4.4 | 35 | 53 | OC[C@H](Cc1ccccc1)Nc1nc(Oc2ccc3ccccc3c2)nc2c1ncn2Cc1ccc(-c2ccccc2)cc1 |  |
| > 100 | 34 | 42 | COc1ccc(-c2ccc(Cn3cnc4c(N[C@H](CO)Cc5ccccc5)nc(Oc5ccc6c(c5)CCC6)nc43)cc2)cc1 |  |
| > 100 | 50 | 60 | c1ccc(CCNc2nc(Oc3ccc4c(c3)CCC4)nc3c2ncn3Cc2ccc(-c3ccccc3)cc2)cc1 |  |
| 1.9 | 11 | 24 | COc1cc(OC)cc(Oc2nc(N[C@H](CO)Cc3ccccc3)c3ncn(Cc4ccc(-c5ccccc5)cc4)c3n2)c1 |  |
| > 100 | 33 | 41 | FC(F)(F)c1cccc(Oc2nc(NCCc3ccccc3)c3ncn(Cc4ccc(-c5ccccc5)cc4)c3n2)c1 |  |
| 6.6 | 24 | 35 | OC[C@H](Cc1ccccc1)Nc1nc(Oc2cccc3ccccc23)nc2c1ncn2Cc1ccc(-c2ccccc2)cc1 |  |
| > 100 | 41 | 56 | Cc1ccccc1-c1ccc(Cn2cnc3c(N[C@H](CO)Cc4ccccc4)nc(Oc4ccc5c(c4)CCC5)nc32)cc1 |  |
| > 100 | 113 | 117 | OC[C@H](Cc1ccccc1)Nc1nc(Oc2ccc3c(c2)CCC3)nc2c1ncn2Cc1ccccc1 |  |
| > 100 | 63 | 74 | c1ccc(-c2ccc(Cn3cnc4c(NCc5cccc6ccccc56)nc(Oc5ccc6c(c5)CCC6)nc43)cc2)cc1 |  |
